Columns and labels:
[1] = Oral bioavailability in BALB/cAnNCrl mouse at 10 mg/kg; conditions: in vivo
[2] = Half life in BALB/cAnNCrl mouse at 10 mg/kg, po; conditions: in vivo
[3] = Growth inhibition of human WM266.4 cells expressing BRAF V600E mutant after 5 days by SRB assay; type: functional; conditions: WM 266-4, 120 h
Method in brief: (§1)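 Antiproliferative SRB assay in WM266.4 (BRAF mutant), WM1361 (NRAS mutant) and D24 (BRAF/NRAS wild-type) melanoma cells, with GI50 derived from the assay.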

[4] = Ratio of Cmax in BALB/cAnNCrl mouse to GI50 for human WM266.4 cells
[5] = Tmax in BALB/cAnNCrl mouse at 10 mg/kg, po; conditions: in vivo
[6] = target: T1, Serine/threonine-protein kinase B-raf (Homo sapiens, UniProt P15056, V600E); experiment: Inhibition of BRAF V600E mutant-mediated ERK phosphorylation in human WM266.4 cells; type: cell-based
T1 sequence (P15056 2-766 V600E limits assumed): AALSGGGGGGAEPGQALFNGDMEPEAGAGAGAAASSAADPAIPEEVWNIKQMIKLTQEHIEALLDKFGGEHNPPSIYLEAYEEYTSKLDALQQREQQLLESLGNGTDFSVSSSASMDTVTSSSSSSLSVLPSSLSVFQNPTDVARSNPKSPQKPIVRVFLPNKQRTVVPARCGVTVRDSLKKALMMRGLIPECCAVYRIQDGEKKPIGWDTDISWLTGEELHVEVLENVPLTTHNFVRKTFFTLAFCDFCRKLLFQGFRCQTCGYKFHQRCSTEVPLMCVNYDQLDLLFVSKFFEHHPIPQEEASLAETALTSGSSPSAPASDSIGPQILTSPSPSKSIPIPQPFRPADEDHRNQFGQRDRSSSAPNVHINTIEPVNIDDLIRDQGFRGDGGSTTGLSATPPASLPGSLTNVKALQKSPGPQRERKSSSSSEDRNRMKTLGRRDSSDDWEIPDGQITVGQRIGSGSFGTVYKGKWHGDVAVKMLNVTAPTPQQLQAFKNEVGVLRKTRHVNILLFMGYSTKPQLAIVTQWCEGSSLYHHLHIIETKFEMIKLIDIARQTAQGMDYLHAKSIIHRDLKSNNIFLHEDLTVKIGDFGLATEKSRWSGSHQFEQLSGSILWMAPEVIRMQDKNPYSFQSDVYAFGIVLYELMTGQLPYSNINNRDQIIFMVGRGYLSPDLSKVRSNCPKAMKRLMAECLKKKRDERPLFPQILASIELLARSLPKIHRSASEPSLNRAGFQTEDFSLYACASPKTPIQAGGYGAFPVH
Method in brief: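 Cellular IC50 for inhibition of phosphoERK formation.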

[7] = Cmax in BALB/cAnNCrl mouse at 10 mg/kg, po; conditions: in vivo
[8] = target: T1, Serine/threonine-protein kinase B-raf; experiment: Inhibition of B-Raf V600E mutant
Method in brief: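 Enzymatic IC50 determined in vitro against purified V600E BRAF.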

[9] = Selectivity index, ratio of GI50 for human WM1361 cells to GI50 for human WM266.4
[10] = Selectivity index, ratio of GI50 for human WM1361 cells to GI50 for human WM266.4 cells; type: functional
Method in brief: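 GI50 values from the SRB proliferation assay, expressed relative to the GI50 in WM266.4 (BRAF mutant) cells.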

[11] = Growth inhibition of human WM1361 cells expressing NRAS mutant after 5 days by SRB assay; type: functional; conditions: WM1361, 120 h
Method in brief: as §1

[12] = Growth inhibition of D24 after 5 days by SRB assay; type: functional
Method in brief: as §1

bioavailability [1]	half-life [2]	Tmax [5]	IC50 [6]	Cmax [7]	IC50 [8]	SMILES	GI50 [3]	Ratio [4]	RatioGI50 [9]	RatioGI50 [10]	GI50 [11]	GI50 [12]
24%	5.9 h	3 h	24 nM	33.6 µM	–	Cc1ccc(-n2nc(C(C)(C)C)cc2NC(=O)Nc2ccc(Oc3ccnc4[nH]c(=O)cnc34)cc2F)cc1	15 nM	2240	–	–	–	–
1%	5.4 h	3 h	75 nM	5.54 µM	90 nM	Cc1ccc(-n2nc(C(C)(C)C)cc2NC(=O)Nc2ccc(Oc3ccnc4[nH]c(=O)c(=O)[nH]c34)cc2F)cc1	79 nM	70	–	–	–	–
4%	–	3 h	62 nM	0.316 µM	4 nM	Cc1nc2c(Oc3ccc(NC(=O)Nc4cc(C(F)(F)F)ccc4F)c4ccccc34)ccnc2[nH]c1=O	36 nM	–	–	–	–	–
27%	4 h	0.5 h	274 nM	27 µM	87 nM	Cc1ccc(-n2nc(C(C)(C)C)cc2NC(=O)Nc2cccc(Oc3ccnc4[nH]c(=O)cnc34)c2)cc1	190 nM	142	130	60	12000 nM	26000 nM
13%	3.3 h	3 h	55 nM	11.7 µM	310 nM	Cc1ccc(-n2nc(C(C)(C)C)cc2NC(=O)Nc2ccc(Oc3ccnc4[nH]c(S)nc34)cc2F)cc1	154 nM	76	–	–	–	–
6%	1.4 h	0.5 h	280 nM	29.5 µM	58 nM	CC(C)(C)c1cc(NC(=O)Nc2cccc(Oc3ccnc4[nH]c(=O)cnc34)c2)n(-c2ccccc2)n1	170 nM	170	–	–	–	–
–	–	–	780 nM	–	580 nM	Cc1ccc(-n2nc(C(C)(C)C)cc2NC(=O)Nc2cccc(Oc3ccnc4ncc(=O)[nH]c34)c2)cc1	345 nM	–	–	–	–	–
–	–	–	> 10000 nM	–	134 nM	O=C(Nc1cc(C(F)(F)F)ccc1F)Nc1ccc(Oc2ccnc3[nH]c(=O)c(C(F)(F)F)nc23)c2ccccc12	> 10000 nM	–	–	–	–	–
–	–	–	7 nM	–	85 nM	CC(C)(C)c1cc(NC(=O)Nc2ccc(Oc3ccnc4[nH]c(=O)c(N)nc34)c3ccccc23)n(-c2ccccc2)n1	9 nM	–	–	–	–	–
–	–	–	1430 nM	–	10 nM	Cc1nc2c(Oc3cccc(NC(=O)c4cccc(C(C)(C)C)c4)c3)ccnc2[nH]c1=O	890 nM	–	–	–	–	–
–	–	–	195 nM	–	4 nM	CSc1cc(Oc2ccnc3[nH]c(=O)cnc23)ccc1NC(=O)Nc1cc(C(F)(F)F)ccc1F	96 nM	–	–	–	–	–
–	–	–	16000 nM	–	110 nM	CN1CCN(c2cnc3c(Oc4ccc(NC(=O)Nc5cc(C(F)(F)F)ccc5F)c(F)c4)ccnc3n2)CC1	120 nM	–	–	–	–	–
71%	7.9 h	3 h	5 nM	101 µM	19 nM	CSc1cc(Oc2ccnc3[nH]c(=O)cnc23)ccc1NC(=O)Nc1cc(C(C)(C)C)nn1-c1ccc(C)cc1	1 nM	101200	–	–	–	–
–	–	–	48 nM	–	264 nM	CC(C)(C)c1cc(NC(=O)Nc2ccc(Oc3ccnc4ncc(=O)[nH]c34)c3ccccc23)n(-c2ccccc2)n1	73 nM	–	–	–	–	–
–	–	–	229 nM	–	43 nM	Nc1nc2nccc(Oc3ccc(NC(=O)Nc4cc(C(F)(F)F)ccc4F)c4ccccc34)c2[nH]c1=O	204 nM	–	–	–	–	–
–	–	–	750 nM	–	4100 nM	CN1CCN(c2cnc3c(Oc4ccc(NC(=O)Nc5cc(C(C)(C)C)nn5-c5ccccc5)c(F)c4)ccnc3n2)CC1	417 nM	–	–	–	–	–
–	–	–	660 nM	–	6 nM	O=C(Nc1ccc(Cl)c(C(F)(F)F)c1)Nc1ccc(Oc2ccnc3[nH]c(=O)cnc23)cc1F	1300 nM	–	–	–	–	–
–	–	–	390 nM	–	8500 nM	Cc1nc2nccc(Oc3ccc(NC(=O)Nc4cc(C(C)(C)C)nn4-c4ccccc4)c(F)c3)c2[nH]c1=O	430 nM	–	–	–	–	–
–	–	–	24000 nM	–	69 nM	O=C(Nc1ccc(Oc2ccnc3[nH]nnc23)cc1F)Nc1cc(C(F)(F)F)ccc1F	39000 nM	–	–	–	–	–
7%	1.7 h	0.25 h	8 nM	14.2 µM	77 nM	CC(C)(C)c1cc(NC(=O)Nc2ccc(Oc3ccnc4[nH]c(=O)cnc34)c3ccccc23)n(-c2ccccc2)n1	105 nM	130	–	–	–	–
17%	6.3 h	0.5 h	96 nM	31.9 µM	–	Cc1ccc(-n2nc(C(C)(C)C)cc2NC(=O)Nc2ccc(Oc3ccnc4[nH]c(=O)cnc34)cc2)cc1	62 nM	510	–	–	–	–
–	–	–	3800 nM	–	97 nM	O=C(Nc1ccc(Oc2ccnc3nc(N4CCOCC4)cnc23)cc1F)Nc1cc(C(F)(F)F)ccc1F	1120 nM	–	–	–	–	–
–	–	–	3500 nM	–	34 nM	CC(C)(C)c1cccc(C(=O)Nc2cccc(Oc3ccnc4ncc(=O)[nH]c34)c2)c1	2540 nM	–	–	–	–	–
–	–	–	750 nM	–	8200 nM	CC(C)(C)c1cc(NC(=O)Nc2ccc(Oc3ccnc4nc(N5CCOCC5)cnc34)cc2F)n(-c2ccccc2)n1	428 nM	–	–	–	–	–
–	–	–	3500 nM	–	54 nM	O=C1CNc2nccc(Oc3ccc(NC(=O)Nc4cc(C(F)(F)F)ccc4F)cc3)c2N1	1690 nM	–	–	–	–	–
–	–	–	11 nM	–	320 nM	Cc1ccc(-n2nc(C(C)(C)C)cc2NC(=O)Nc2ccc(Oc3ccnc4[nH]c(=O)c(N)nc34)cc2F)cc1	8 nM	–	–	–	–	–

Source: ChEMBL document CHEMBL1212820, “Novel hinge binder improves activity and pharmacokinetic properties of BRAF inhibitors” (J Med Chem, 2010)
